In brackets after ≈: the same amount, converted by molar mass. Activity calls are given as the source filed them. The rule behind the calls is not given here.
Key:
Staphylococcus aureus [1] = test: Antibacterial activity against methicillin-resistant Staphylococcus aureus ATCC 43300 infected in Albino guiena pig assessed as decrease in planktonic bacterial counts in cage fluid at 12.5 mg/kg after measured on day 10 postinfection; type: functional
In short: (§1)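 Guinea pig subcutaneous cage model infected with 2 × 10^4 CFU MRSA. Intraperitoneal dosing every 12 h for 4 days, starting day 1. Cage-fluid CFU counted on day 1, day 4 (before last dose) and day 10. Δlog10 CFU/ml is day 4 or day 10 minus day 1. Quantification limit 1,000 CFU/ml; negatives set to 3 log10. Median and IQR.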

Staphylococcus aureus [2] = test: Antibacterial activity against methicillin-resistant Staphylococcus aureus ATCC 43300 infected in Albino guiena pig assessed as no. of culture-negative cage fluid samples at 12.5 mg/kg measured on day 4 postinfection; type: functional
In short: (§2)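 Same guinea pig cage infection and intraperitoneal 4-day, twice-daily regimen. Cage fluid cultured on day 4 and day 10. Result is the number of cage fluid samples without detectable MRSA growth over the total cages per group.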

Staphylococcus aureus [3] = test: Antibacterial activity against methicillin-resistant Staphylococcus aureus ATCC 43300 infected in Albino guiena pig assessed as no. of culture-negative cage fluid samples at 12.5 mg/kg measured on day 10 postinfection; type: functional; in short: as §2
Staphylococcus aureus [4] = test: Antibacterial activity against methicillin-resistant Staphylococcus aureus ATCC 43300 infected in Albino guiena pig assessed as decrease in planktonic bacterial counts in cage fluid at 12.5 mg/kg measured on day 4 postinfection; type: functional; in short: as §1
[5] = AUC (0 to 24 hrs) in cage fluid of Albino guiena pig at 12.5 mg/kg, ip; type: ADME, organism-based, Cavia porcellus; parameters: time < 24 hr, dose 12.5 mg/kg, route intraperitoneal; details: guinea pig
[6] = Tmax in cage fluid of Albino guiena pig at 12.5 mg/kg, ip; type: ADME, organism-based, Cavia porcellus; parameters: dose 12.5 mg/kg, route intraperitoneal; details: guinea pig
[7] = Cmin in cage fluid of Albino guiena pig at 12.5 mg/kg, ip after 12 hrs; type: ADME, organism-based, Cavia porcellus; parameters: dose 12.5 mg/kg, route intraperitoneal; details: guinea pig, read-out: Cmin
[8] = Cmax in cage fluid of Albino guiena pig at 12.5 mg/kg, ip after 12 hrs; type: ADME, organism-based, Cavia porcellus, Interstitial fluid; parameters: dose 12.5 mg/kg, route intraperitoneal; details: guinea pig
Staphylococcus aureus [9] = test: Antibacterial activity against 1 x10'6 to 5 x10^6 CFU/ml methicillin-resistant Staphylococcus aureus ATCC 43300 assessed as percent resistant isolates at MIC after 24 hrs by time kill study; type: functional
Staphylococcus aureus [10] = test: Antibacterial activity against 1 x10'6 to 5 x10^6 CFU/ml methicillin-resistant Staphylococcus aureus ATCC 43300 assessed as bacterial regrowth after 24 hrs by time kill study; type: functional, organism-based
In short: (§3)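 MRSA inoculum of 1 × 10^6 to 5 × 10^6 CFU/ml in 10 ml Mueller-Hinton broth. Drug at 1× and 4× MIC; drug-free growth control. Incubated at 37°C. Aliquots plated on Mueller-Hinton agar at 0, 6 and 24 h. Quantification limit 200 CFU/ml. Mean log10 CFU/ml reduction ± SD.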

Staphylococcus aureus [11] = test: Antibacterial activity against 1 x10'6 to 5 x10^6 CFU/ml methicillin-resistant Staphylococcus aureus ATCC 43300 assessed as log decrease in bacterial count at 4 times MIC after 6 hrs by time kill study; type: functional; in short: as §3
Staphylococcus aureus [12] = test: Antibacterial activity against 1 x10'6 to 5 x10^6 CFU/ml methicillin-resistant Staphylococcus aureus ATCC 43300 assessed as log decrease in bacterial count at MIC after 6 hrs by time kill study; type: functional; in short: as §3
Staphylococcus aureus [13] = test: Antibacterial activity against methicillin-resistant Staphylococcus aureus ATCC 43300 during stationary growth phase by macrodilution method; type: functional
Staphylococcus aureus [14] = test: Antibacterial activity against methicillin-resistant Staphylococcus aureus ATCC 43300 during logarithmic growth phase by macrodilution method; type: functional
Staphylococcus aureus [15] = test: Antibacterial activity against methicillin-resistant Staphylococcus aureus ATCC 43300 by macrodilution method; type: functional
In short: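 Broth macrodilution MIC in Mueller-Hinton broth per CLSI. Inoculum 1 × 10^5 to 5 × 10^5 CFU/ml. Ten twofold drug dilutions, 18 h at 37°C without shaking. MIC is the lowest concentration with no visible growth. Triplicate.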

[16] = AUC (0 to 24 hrs) in cage fluid of Albino guiena pig at 10 mg/kg, ip; type: ADME, organism-based, Cavia porcellus; parameters: time < 24 hr, dose 10 mg/kg, route intraperitoneal; details: guinea pig
[17] = Half life in cage fluid of Albino guiena pig at 10 mg/kg, ip; type: ADME, organism-based, Cavia porcellus; parameters: dose 10 mg/kg, route intraperitoneal; details: guinea pig, in vivo
[18] = Tmax in cage fluid of Albino guiena pig at 10 mg/kg, ip; type: ADME, organism-based, Cavia porcellus; parameters: dose 10 mg/kg, route intraperitoneal; details: guinea pig
[19] = Cmin in cage fluid of Albino guiena pig at 10 mg/kg, ip after 12 hrs; type: ADME, organism-based, Cavia porcellus; parameters: dose 10 mg/kg, route intraperitoneal; details: guinea pig, read-out: Cmin
[20] = Cmax in cage fluid of Albino guiena pig at 10 mg/kg, ip after 12 hrs; type: ADME, organism-based, Cavia porcellus, Interstitial fluid; parameters: dose 10 mg/kg, route intraperitoneal; details: guinea pig

Row | SMILES | log10CFU/ml (Staphylococcus aureus [1]) | Activity (Staphylococcus aureus [2]) [%] | Activity (Staphylococcus aureus [3]) [%] | log10CFU/ml (Staphylococcus aureus [4]) | AUC(0-t) at 24 h [5] [ng·h/mL] | Tmax [6] [h] | concentration at 12 h [7] [ng/mL] | Cmax [8] [ng/mL] | Activity (Staphylococcus aureus [9]) [%] | Activity (Staphylococcus aureus [10]) | log10CFU/ml (Staphylococcus aureus [11]) | log10CFU/ml (Staphylococcus aureus [12]) | MBC (Staphylococcus aureus [13]) [µg/mL] | MBC (Staphylococcus aureus [14]) [µg/mL] | MIC (Staphylococcus aureus [15]) [µg/mL] | AUC(0-t) at 24 h [16] [ng·h/mL] | t1/2 [17] [h] | Tmax [18] [h] | concentration at 12 h [19] [ng/mL] | Cmax [20] [ng/mL]
1 | CO[C@H]1/C=C/O[C@@]2(C)Oc3c(C)c(O)c4c(O)c(c(/C=N/N5CCN(C)CC5)c(O)c4c3C2=O)NC(=O)/C(C)=C\C=C\[C@H](C)[C@H](O)[C@@H](C)[C@@H](O)[C@@H](C)[C@H](OC(C)=O)[C@@H]1C [RIFAMPIN] | <3 | 50 | 92 | 3.1 | 4600 | 2.1 | 100 | 1000 | 94 | inactive | 0.5 | 0.5 | 2.5 (≈ 3.04 µM) | 0.08 (≈ 0.0972 µM) | 0.01 (≈ 0.0122 µM) |  |  |  |  | 
2 | C[C@H]1COc2c(N3CCN(C)CC3)c(F)cc3c(=O)c(C(=O)O)cn1c23.C[C@H]1COc2c(N3CCN(C)CC3)c(F)cc3c(=O)c(C(=O)O)cn1c23.O [LEVOFLOXACIN] |  |  |  |  |  |  |  |  |  |  |  |  | > 20 | 0.63 | 0.16 | 6100 | 4.2 | 2.5 | 300 | 1500

— ChEMBL document CHEMBL1629645 (Antimicrob Agents Chemother, 2009)
